Measurements from ChEMBL document CHEMBL4825680, “Structure-based discovery of potent and selective small-molecule inhibitors targeting signal transducer and activator of transcription 3 (STAT3)” (Eur J Med Chem, 2021).
The source made the active and inactive calls. No cut-off for these calls is given here.

How the values were obtained:
[1] = target: T1, Signal transducer and activator of transcription 1-alpha/beta (Homo sapiens) (UniProt P42224); test: Inhibition of STAT1 phosphorylation at Y701 residue in human HCC70 cells at 0.3 to 3 uM after 3 hrs by Western blotting analysis; assay type: cell-based; details: dose 0.3-3 µM
T1 sequence (whole entry): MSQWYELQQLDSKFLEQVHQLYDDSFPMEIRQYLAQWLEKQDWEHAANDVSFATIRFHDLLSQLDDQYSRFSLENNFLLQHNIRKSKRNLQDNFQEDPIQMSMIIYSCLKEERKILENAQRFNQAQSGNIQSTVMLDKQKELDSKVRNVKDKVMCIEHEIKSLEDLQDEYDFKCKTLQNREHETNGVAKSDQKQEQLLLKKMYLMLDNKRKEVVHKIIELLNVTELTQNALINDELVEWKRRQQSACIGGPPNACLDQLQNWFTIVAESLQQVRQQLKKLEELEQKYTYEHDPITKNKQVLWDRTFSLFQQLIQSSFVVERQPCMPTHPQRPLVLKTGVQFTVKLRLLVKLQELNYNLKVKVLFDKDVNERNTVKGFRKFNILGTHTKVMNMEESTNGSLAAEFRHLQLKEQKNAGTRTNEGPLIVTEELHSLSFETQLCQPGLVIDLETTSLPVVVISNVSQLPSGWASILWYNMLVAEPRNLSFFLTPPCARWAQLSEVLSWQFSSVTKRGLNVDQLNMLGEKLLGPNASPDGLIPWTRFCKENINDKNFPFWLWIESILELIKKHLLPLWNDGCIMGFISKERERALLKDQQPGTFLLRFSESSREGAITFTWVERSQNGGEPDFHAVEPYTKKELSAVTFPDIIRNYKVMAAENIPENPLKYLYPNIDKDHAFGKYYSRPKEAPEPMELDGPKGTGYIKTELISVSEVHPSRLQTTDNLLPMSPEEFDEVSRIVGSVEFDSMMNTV

[2] = target: T2, Signal transducer and activator of transcription 3 (Homo sapiens, UniProt P40763); test: Inhibition of STAT3 in human HCC70 cells assessed as downregulation of Mcl-1 expression at 0.3 to 3 uM after 24 hrs by western blot analysis; assay type: cell-based; details: dose 0.3-3 µM
T2 sequence (P40763 whole entry): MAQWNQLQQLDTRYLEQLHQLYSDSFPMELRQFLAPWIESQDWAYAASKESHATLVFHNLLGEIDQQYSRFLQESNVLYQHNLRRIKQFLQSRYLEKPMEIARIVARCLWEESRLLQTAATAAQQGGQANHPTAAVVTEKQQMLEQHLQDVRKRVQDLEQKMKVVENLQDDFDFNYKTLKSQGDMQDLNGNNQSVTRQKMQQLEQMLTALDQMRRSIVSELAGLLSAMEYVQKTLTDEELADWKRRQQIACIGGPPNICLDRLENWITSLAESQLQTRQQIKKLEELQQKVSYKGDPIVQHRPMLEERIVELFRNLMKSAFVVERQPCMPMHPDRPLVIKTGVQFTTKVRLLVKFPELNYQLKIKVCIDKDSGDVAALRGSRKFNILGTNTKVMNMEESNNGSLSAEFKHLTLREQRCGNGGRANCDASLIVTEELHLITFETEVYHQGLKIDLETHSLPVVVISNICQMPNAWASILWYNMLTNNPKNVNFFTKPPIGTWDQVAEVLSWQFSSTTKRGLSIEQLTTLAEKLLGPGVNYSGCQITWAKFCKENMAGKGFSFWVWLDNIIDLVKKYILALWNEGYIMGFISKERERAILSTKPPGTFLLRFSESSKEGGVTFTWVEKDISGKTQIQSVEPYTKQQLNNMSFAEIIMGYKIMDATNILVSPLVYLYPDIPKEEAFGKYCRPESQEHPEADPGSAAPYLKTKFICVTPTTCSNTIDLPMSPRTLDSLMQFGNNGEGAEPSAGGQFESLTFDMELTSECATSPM
Outline: (§1)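 TNBC cells given vehicle (0.1% DMSO) or graded compound levels for 24 h, lysed in RIPA with PMSF and phosphatase inhibitors. BCA-quantified lysate (20–50 µg) run on SDS-PAGE, transferred to PVDF, blocked in 5% BSA. Probed overnight at 4 °C for Bcl-xL, Mcl-1 and c-Myc, with β-actin. HRP secondary, ECL detection. Three independent experiments.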

MDA-MB-231 [3] = test: Induction of apoptosis in human MDA-MB-231 cells assessed as increase in PARP cleavage at 3 uM after 48 hrs by Western blot analysis; assay type: functional, cell-based
Outline: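 Cells were treated with vehicle (0.1% DMSO) or compound, then analysed by western blot of RIPA lysates (20–50 μg protein, SDS-PAGE, PVDF) for PARP and cleaved caspase-7, with β-actin as loading control. Three independent experiments.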

H9c2 = test: Antiproliferative activity against rat H9C2 cells assessed as reduction in cell viability after 72 hrs by CCK8 assay; assay type: cell-based; details: H9c2, 72 h
Outline: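 Cells seeded at 1000–8000 per well were grown overnight, then exposed to 0.1–100 μM compound or 0.1% DMSO vehicle for 72 h. CCK-8 was added for 0.5–4 h at 37 °C and absorbance read at 480 nm. Viability = (OD compound − blank)/(OD vehicle − blank) × 100, with medium as blank. IC50 fitted from three independent experiments.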

MDA-MB-468 [4] = test: Induction of apoptosis in human MDA-MB-468 cells assessed as late apoptotic cells at 1 uM after 48 hrs by Annexin-V-FITC/propidium iodide staining based flow cytometric analysis (reference value: 1.25%); assay type: functional
[5] = Toxicity in mouse xenografted with human MDA-MB-231-4175 cells assessed as morphological change in heart at 5 to 15 mg/kg, […] once daily for 20 days by HE staining based assay; assay type: organism-based; details: in vivo, iv, 480 h, dose 5-15 mg/kg, time 20 day
Outline: (§2)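 Female NOD-SCID mice aged 4–5 weeks, given 2×10^6–3×10^6 MDA-MB-231-4175 cells subcutaneously in the flank. At about 100 mm³ tumour volume, randomised n=6/group: vehicle (PBS with 15% Cremophor EL), 5 or 15 mg/kg intraperitoneally daily. Killed at day 20; heart, liver, spleen, lung and kidney collected for morphological examination.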

[6] = Toxicity in NOD/SCID mouse xenografted with patient-derived breast cancer cells assessed as morphological change in kidney at 5 to 15 mg/kg, […] once daily for 20 days by HE staining based assay; assay type: organism-based; details: in vivo, iv, dose 5-15 mg/kg, time 20 day
Outline: as §2, with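 “implanted” for “aged 4–5 weeks, given 2×10^6–3×10^6 MDA-MB-231-4175 cells”, “flank with about 2 mm³ TNBC PDX fragments.” for “flank.”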

[7] = Toxicity in NOD/SCID mouse xenografted with patient-derived breast cancer cells assessed as loss of appetite at 5 to 15 mg/kg, iv administered once daily for 20 days; assay type: organism-based; details: in vivo, 480 h, dose 5-15 mg/kg, time 20 day
[8] = target: T2, Signal transducer and activator of transcription 3; test: Inhibition of phosphorylated STAT3 nuclear translocation in human MDA-MB-231 cells after 12 hrs by immunofluorescence analysis; assay type: cell-based; details: dose 0.3-3 µM
Outline: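 MDA-MB-231 cells (constitutively active STAT3) treated with vehicle or compound for 12 h. Immunofluorescence staining with a p-STAT3-specific primary antibody and an Alexa Fluor secondary antibody.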

[9] = target: T2, Signal transducer and activator of transcription 3; test: Inhibition of STAT3 in human MDA231-LM2-4175 cells assessed as downregulation of Mcl-1 expression at 0.3 to 3 uM after 24 hrs by western blot analysis; assay type: cell-based; details: dose 0.3-3 µM; outline: as §1
MDA-MB-231 [10] = test: Induction of apoptosis in human MDA-MB-231 cells assessed as viable cells at 3 uM after 48 hrs by Annexin-V-FITC/propidium iodide staining based flow cytometric analysis (reference value: 93.4%); assay type: functional; details: read-out: Activity
MDA-MB-231 [11] = test: Induction of apoptosis in human MDA-MB-231 cells assessed as early apoptotic cells at 3 uM after 48 hrs by Annexin-V-FITC/propidium iodide staining based flow cytometric analysis (reference value: 2.98%); assay type: functional
MDA-MB-468 [12] = test: Induction of apoptosis in human MDA-MB-468 cells assessed as necrotic cells at 1 uM after 48 hrs by Annexin-V-FITC/propidium iodide staining based flow cytometric analysis (reference value: 0.240%); assay type: functional
[13] = target: T2, Signal transducer and activator of transcription 3; test: Inhibition of STAT3 in human HCC70 cells assessed as downregulation of c-Myc expression at 0.3 to 3 uM after 24 hrs by western blot analysis; assay type: cell-based; details: dose 0.3-3 µM; outline: as §1

## O=C(Cc1c(-c2ccccc2)nc2ccccn12)Nc1ccc2c(c1)S(=O)(=O)C=C2
[1]
  inhibition: inactive
[2]
  inhibition: Active
MDA-MB-231 [3]
  Activity: Active
H9c2
  IC50: 6.79 µM
MDA-MB-468 [4]
  Activity: 16.6%
[5]
  Activity: Non-Toxic
[6]
  Activity: Non-Toxic
[7]
  Activity: Non-Toxic
[8]
  inhibition: Dose-Dependent Effect
[9]
  inhibition: Active
MDA-MB-231 [10]
  viability at 3 µM: 73.9%
MDA-MB-231 [11]
  Activity: 12.5%
MDA-MB-468 [12]
  Activity: 1.54%
[13]
  inhibition: Active
